Data on five compounds can be found in ChEMBL document CHEMBL5620421, “2,6-Disubstituted 7-(naphthalen-2-ylmethyl)-7H-purines as a new class of potent antitubercular agents inhibiting DprE1” (Eur J Med Chem, 2023).

Common to all, as to assay type: functional
What all share (settings): time 14-21 day

Experiment [1] concerns Mycobacterium tuberculosis. In words: Antimycobacterial activity against isoniazid/ethambutol/rifampin/streptomycin/amikacin/gentamicin/clofazimine/ofloxacin resistant MDR/XDR clinical isolate Mycobacterium tuberculosis PRAHA 131 assessed as inhibition of mycobacterial growth measured after 14 to 21 days of incubation by Sulas semisynthetic medium based assay. In outline: (§1)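 Clinical MDR/XDR M. tuberculosis isolates were tested by the Sula's semisynthetic medium micromethod. Compounds in DMSO at 1000 to 0.5 μmol/L, in twofold-type steps. Incubation at 37 °C, read at 14 and 21 days. MIC99 is the lowest concentration inhibiting >99% of growth. Drug resistance or susceptibility of each isolate is to amikacin, clofazimine, gentamicin, ofloxacin, streptomycin and the others listed.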

In experiment [2] the test system is Mycobacterium tuberculosis. Nature of the experiment: Antimycobacterial activity against isoniazid/ethambutol/rifampin/streptomycin/amikacin/gentamicin/clofazimine/ofloxacin resistant MDR/XDR clinical isolate Mycobacterium tuberculosis PRAHA 4 assessed as inhibition of mycobacterial growth measured after 14 to 21 days of incubation by Sulas semisynthetic medium based assay. In outline:
as §1

The subject of experiment [3] is Mycobacterium tuberculosis. Nature of the experiment: Antimycobacterial activity against isoniazid/ethambutol/rifampin/streptomycin/amikacin/gentamicin/clofazimine/ofloxacin resistant MDR/XDR clinical isolate Mycobacterium tuberculosis 8666/2010 assessed as inhibition of mycobacterial growth measured after 14 to 21 days of incubation by Sulas semisynthetic medium based assay. In outline:
as §1

Experiment [4] deals with Mycobacterium tuberculosis. Nature of the experiment: Antimycobacterial activity against isoniazid/ethambutol/rifampin/streptomycin/amikacin/gentamicin/clofazimine/ofloxacin resistant MDR/XDR clinical isolate Mycobacterium tuberculosis PRAHA 1 assessed as inhibition of mycobacterial growth measured after 14 to 21 days of incubation by Sulas semisynthetic medium based assay. The method, boiled down: as §1

Experiment [5] deals with Mycobacterium tuberculosis. Nature of the experiment: Antimycobacterial activity against isoniazid/ethambutol/rifampin/streptomycin/amikacin/gentamicin/clofazimine/ofloxacin resistant MDR/XDR clinical isolate Mycobacterium tuberculosis 9449/2007 assessed as inhibition of mycobacterial growth measured after 14 to 21 days of incubation by Sulas semisynthetic medium based assay. In outline:
as §1

Experiment [6] concerns Mycobacterium tuberculosis. Nature of the experiment: Antimycobacterial activity against isoniazid/ethambutol/rifampin/streptomycin/amikacin/gentamicin/clofazimine/ofloxacin resistant MDR/XDR clinical isolate Mycobacterium tuberculosis 234/2005 assessed as inhibition of mycobacterial growth measured after 14 to 21 days of incubation by Sulas semisynthetic medium based assay. The method, boiled down: as §1

The subject of experiment [7] is Mycobacterium tuberculosis. In words: Antimycobacterial activity against isoniazid/ethambutol/rifampin/streptomycin/amikacin/gentamicin/clofazimine/ofloxacin resistant MDR/XDR clinical isolate Mycobacterium tuberculosis 7357/1998 assessed as inhibition of mycobacterial growth measured after 14 to 21 days of incubation by Sulas semisynthetic medium based assay. The method, boiled down: as §1

Some results are limits rather than exact numbers.

On to `NCC[C@H](O)C(=O)N[C@@H]1C[C@H](N)[C@@H](O[C@H]2O[C@H](CN)[C@@H](O)[C@H](O)[C@H]2O)[C@H](O)[C@H]1O[C@H]1O[C@H](CO)[C@@H](O)[C@H](N)[C@H]1O` [AMIKACIN], for which the MIC99 in experiment [1] was greater than 32 µM.

For `CC1COc2c(N3CCN(C)CC3)c(F)cc3c(=O)c(C(=O)O)cn1c23` (stereo not given) [OFLOXACIN], in experiment [2], the MIC99 is greater than 16 µM.

`CO[C@H]1/C=C/O[C@@]2(C)Oc3c(C)c(O)c4c(O)c(c(/C=N/N5CCN(C)CC5)c(O)c4c3C2=O)NC(=O)/C(C)=C\C=C\[C@H](C)[C@H](O)[C@@H](C)[C@@H](O)[C@@H](C)[C@H](OC(C)=O)[C@@H]1C` [RIFAMPIN]: the MIC99 in experiment [1], in experiment [3], in experiment [4], in experiment [5], in experiment [6] and in experiment [2] was greater than 8 µM in each case. Besides, the MIC99 in experiment [7] was greater than 8 µM.

With `CN[C@@H]1[C@H](O[C@H]2[C@H](O[C@H]3[C@H](O)[C@@H](O)[C@H](N=C(N)N)[C@@H](O)[C@@H]3N=C(N)N)O[C@@H](C)[C@]2(O)C=O)O[C@@H](CO)[C@H](O)[C@H]1O` [STREPTOMYCIN], the MIC99 in experiment [1], in experiment [3], in experiment [5], in experiment [2] and in experiment [7] was greater than 32 µM throughout.

For the compound GENTAMICIN, the MIC99 in experiment [1] is greater than 8 µM.

Usually MIC99 stands for an inhibitory concentration at the 99% level, which refers to growth in some studies and to a panel of isolates in others.
